7 compounds from ChEMBL document CHEMBL1121366, “Synthesis and immunological activity of 5,6,6a,8,9,11a-hexahydronaphth[1',2':4,5]imidazo[2,1-b]thiazoles and 5,6,6a,9,10,11a-hexahydroanaphth[2',1':4,5]imidazo[2,1-b]thiazoles” (J Med Chem, 1980) can be followed below.

Data set [1] has as its system Mus musculus. Put plainly: Effect on humoral immune response in mice against sheep red blood cells by the plaque-forming cell (PFC/10e6 spleen cells) method in experiment 6 at dose 12 mg/kg. The format is functional. Put shortly:
(§1)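 Male CDF1 (Balb/c × DBA/2Cr) mice, 8-10 weeks old, groups of four, were immunized iv with 1 × 10^8 SRBC in PBS. After 24 h they received a single sc inguinal dose in saline, or as a suspension in saline with 1% Me2SO. Spleens were taken 4 days later and hemolytic plaque-forming cells counted by Cunningham's method. Values are the mean of four mice ± SE, with a paired Student's t test against the control.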

Data set [2] relates to Mus musculus. Nature of the data set: Effect on humoral immune response in mice against sheep red blood cells by the plaque-forming cell (PFC/10e6 spleen cells) method in experiment 6 at dose 3 mg/kg. The format is functional. Put shortly:
as §1

For data set [3], the system named is Mus musculus. Put plainly: Tested for increase in foot-pad thickness (mm) by its effect on cellular immune response in mice against sheep red blood cells by DHR method in experiment 15 at dose 12 mg/kg. It is filed as functional. An outline of the steps: (§2)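 Male mice, 8–10 weeks old, ICR strain. Groups of four were sensitized with 1 × 10^8 SRBC in PBS into one hind footpad, with compound given sc in the inguinal region in saline or saline/1% Me2SO. Four days later, 1 × 10^8 SRBC were injected into the other hind footpad. Foot thickness was measured with a dial gauge just before and 24 h after this challenge, and the increase was taken as the difference. Values are the mean of four mice ± SE.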

The subject of data set [4] is Mus musculus. Put plainly: Tested for increase in foot-pad thickness (mm) by its effect on cellular immune response in mice against sheep red blood cells by the DHR method in experiment 15 at dose 3 mg/kg. The format is functional. Put shortly:
as §2

Data set [5] concerns Mus musculus. Put plainly: Effect on humoral immune response in mice against sheep red blood cells by the plaque-forming cell (PFC/10e6 spleen cells) method in experiment 8 at dose 12 mg/kg. The format is functional. An outline of the steps:
as §1

Data set [6] in a line: Acute lethal dose was determined in mice upon intravenous administration. The format is ADME, organism-based. As to conditions: mouse, in vivo. Put shortly:
(§3)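 Male mice, 8–10 weeks old, CDF1 (Balb/c × DBA/2Cr). Groups of six dosed once, either iv or sc. Three to five dose levels were chosen from 400, 300, 150, 80, 40, 20 and 10 mg/kg. LD50 was calculated by the Litchfield–Wilcoxon method. Vehicle was saline or saline with 1% Me2SO, depending on compound.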

The test system of data set [7] is Mus musculus. Nature of the data set: Tested for increase in foot-pad thickness (mm) by its effect on cellular immune response in mice against sheep red blood cells by the DHR method in experiment 17 at dose 3 mg/kg. It is filed as functional. Put shortly: (§4)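 Male ICR mice, 8-10 weeks old, groups of four, were sensitized with 1 × 10^8 SRBC in PBS into one hind footpad and dosed sc in the inguinal region, in saline or in saline with 1% Me2SO. Four days later the other footpad was challenged with 1 × 10^8 SRBC. Foot thickness was gauged just before and 24 h after challenge, and the increase was reported as mean of four ± SE.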

Data set [8] has as its system Mus musculus. Nature of the data set: Effect on humoral immune response in mice against sheep red blood cells by the plaque-forming cell (PFC/10e6 spleen cells) method in experiment 8 at dose 3 mg/kg. The format is functional. Put shortly: as §1
For data set [9], the system named is Mus musculus. Put plainly: Tested for increase in foot-pad thickness (mm) by its effect on cellular immune response in mice against sheep red blood cells by DHR method in experiment 17 at dose 12 mg/kg. It is filed as functional. Put shortly: as §4
For data set [10], the system named is Mus musculus. Put plainly: Tested for increase in foot-pad thickness (mm) by its effect on cellular immune response in mice against sheep red blood cells by the DHR method in experiment 13 at dose 3 mg/kg. The format is functional. Put shortly:
as §4

Data set [11] concerns Mus musculus. Nature of the data set: Effect on humoral immune response in mice against sheep red blood cells by the plaque-forming cell (PFC/10e6 spleen cells) method in experiment 4 at dose 3 mg/kg. The format is functional. An outline of the steps: as §1
In data set [12] the test system is Mus musculus. Put plainly: Effect on humoral immune response in mice against sheep red blood cells by the plaque-forming cell (PFC/10e6 spleen cells) method in experiment 4 at dose 12 mg/kg. The format is functional. An outline of the steps:
as §1

For data set [13], the system named is Mus musculus. Put plainly: Tested for increase in foot-pad thickness (mm) by its effect on cellular immune response in mice against sheep red blood cells by DHR method in experiment 13 at dose 12 mg/kg. The format is functional. An outline of the steps:
as §4

Data set [14] relates to Mus musculus. Nature of the data set: Effect on humoral immune response in mice against sheep red blood cells by the plaque-forming cell (PFC/10e 6 spleen cells) method in experiment 9 at dose 3 mg/kg. It is filed as functional. Put shortly: as §1
The subject of data set [15] is Mus musculus. Nature of the data set: Effect on humoral immune response in mice against sheep red blood cells by the plaque-forming cell (PFC/10e 6 spleen cells) method in experiment 9 at dose 12 mg/kg. It is filed as functional. Put shortly:
as §1

Data set [16] has as its system Mus musculus. Nature of the data set: Tested for increase in foot-pad thickness (mm) by its effect on cellular immune response in mice against sheep red blood cells by the DHR method in experiment 11 at dose 3 mg/kg. It is filed as functional. Put shortly:
as §4

Data set [17] deals with Mus musculus. Nature of the data set: Effect on humoral immune response in mice against sheep red blood cells by the plaque-forming cell (PFC/10e 6 spleen cells) method in experiment 2 at dose 12 mg/kg. It is filed as functional. An outline of the steps: (§5)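 Male ICR mice, 8-10 weeks old, groups of four, were immunized iv with 1 × 10^8 SRBC in PBS. After 24 h they received a single sc inguinal dose in saline, or as a suspension in saline with 1% Me2SO. Splenic hemolytic plaque-forming cells were counted 4 days later by Cunningham's method. Values are the mean of four ± SE, with a paired t test against the control.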

Data set [18] deals with Mus musculus. Nature of the data set: Acute lethal dose was determined in mice upon subcutaneous administration. It is filed as ADME, organism-based. As to conditions: in vivo, sc. Put shortly:
as §3

For data set [19], the system named is Mus musculus. Put plainly: Tested for increase in foot-pad thickness (mm) by its effect on cellular immune response in mice against sheep red blood cells by DHR method in experiment 11 at dose 12 mg/kg. It is filed as functional. Put shortly:
as §4

In data set [20] the test system is Mus musculus. Put plainly: Effect on humoral immune response in mice against sheep red blood cells by the plaque-forming cell (PFC/10e 6 spleen cells) method in experiment 2 at dose 3 mg/kg. The format is functional. Put shortly:
as §5

As to `Brc1ccc2c(c1)C1C(CC2)N=C2SCCN21` (stereo unspecified), the results for the PFC in the data set with Mus musculus [1] and with Mus musculus [2] were 870 and 980, respectively. Further, the Increase in footpad thickness was 0.38 mm in the data set on Mus musculus [3] and 0.35 mm with Mus musculus [4].

As for `C[C@@H]1SC2=NC3c4ccccc4CCC3N2[C@@]1(O)c1ccccc1` (stereo partly specified), the PFC turned out to be 1120 in the data set with Mus musculus [5] and 550 in the data set with Mus musculus [8]. Also, in data set [6], the LD50 (in general, the dose expected to kill half of the subjects tested) came to 170 mg/kg. The values for the Increase in footpad thickness in the data set with Mus musculus [7] and in the data set on Mus musculus [9] were 0.28 mm and 0.52 mm, respectively.

On to `Clc1ccc2c(c1)CCC1N=C3SCCN3C21` (stereo unspecified), for which the results for the Increase in footpad thickness with Mus musculus [10] and with Mus musculus [13] were 0.27 mm and 0.28 mm, respectively. Besides, the values for the PFC in the data set on Mus musculus [11] and with Mus musculus [12] were 1880 and 1700, respectively.

`CC1=C(c2ccccc2)N2C(=NC3c4ccccc4CCC32)S1` (stereo unspecified): the PFC in the data set on Mus musculus [14] worked out at 740; in the data set on Mus musculus [15], 470. Moreover, the Increase in footpad thickness with Mus musculus [7] stood at 0.2 mm; in the data set with Mus musculus [9] it was 0.32 mm.

Regarding `Clc1ccc2c(c1)CCC1C2N=C2SCCN21` (cis isomer), the Increase in footpad thickness with Mus musculus [10] was determined as 0.26 mm; in the data set with Mus musculus [13] it was 0.33 mm. Further, the PFC is given as 1560 in the data set on Mus musculus [11] and 970 in the data set with Mus musculus [12].

Turning to `Brc1ccc2c(c1)C1N=C3SCCN3C1CC2` (cis isomer), the results for the PFC in the data set with Mus musculus [1] and in the data set with Mus musculus [2] were 1495 and 960, respectively. Also, the Increase in footpad thickness with Mus musculus [3] turned out to be 0.45 mm; in the data set on Mus musculus [4], 0.36 mm.

Take `c1ccc2c(c1)CCC1N=C3SCCN3C21` (stereo in doubt): the Increase in footpad thickness in the data set with Mus musculus [16] turned out to be 0.37 mm; with Mus musculus [19] it was 0.38 mm. The PFC in the data set on Mus musculus [17] is listed as 1610; in the data set on Mus musculus [20], 1800. The values for the LD50 (in data set [6]; in the data set with Mus musculus [18]) were 20 mg/kg and 68 mg/kg, respectively.
